bIAP act: increases bovine intestinal alkaline phosphatase activity; purified bovine IAP, CDP-star luminescence, 30 min; hits give high values; fold of DMSO-control signal, blank-subtracted; activation factor at 20 µM; 200,000 tested, 0.17% active;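 active = activation factor of 2 or more at 20 µM, a signal rise over negative controls twice the positive control's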
mIAP inh: mouse IAP inhibition | purified mouse IAP, CDP-Star luminescence, 30 min | inhibition, % at 10 µM | 330,000 tested, 0.2% active;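 active = inhibition of at least 40% at 10 µM in the primary screen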;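 note: plate controls were DMSO with enzyme for no effect and no enzyme wells for full effect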
bIAP inhibitor: intestinal alkaline phosphatase (bovine) inhibition | purified bovine IAP, CDP-star luminescence, 30 min | inhibition, % at 20 µM | 190,000 tested, under 10 active;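 active = over 50% inhibition of intestinal alkaline phosphatase at 20 µM in the single-dose screen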
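System: purified bovine intestinal alkaline phosphatase (IAP) enzyme; Input: IAP diluted 1/65,000,000 in the well; Measured by: CDP-star luminescence signal; Compound dosing: 20 µM single dose; Incubation: 30 min reaction at room temperature.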
hIAP inh: blocks human intestinal alkaline phosphatase | P09923 | purified IAP, CDP-Star luminescence, 30 min | inhibition, % at 10 µM | 330,000 tested, 0.12% active | AID 2544;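 active = inhibition reaching a set limit with compound at 10 µM in the primary screen, cut at about 35% in these data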;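 note: plate controls were DMSO wells with enzyme for no effect and no-enzyme buffer wells for full effect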
Target sequence (P09923 whole entry, looked up): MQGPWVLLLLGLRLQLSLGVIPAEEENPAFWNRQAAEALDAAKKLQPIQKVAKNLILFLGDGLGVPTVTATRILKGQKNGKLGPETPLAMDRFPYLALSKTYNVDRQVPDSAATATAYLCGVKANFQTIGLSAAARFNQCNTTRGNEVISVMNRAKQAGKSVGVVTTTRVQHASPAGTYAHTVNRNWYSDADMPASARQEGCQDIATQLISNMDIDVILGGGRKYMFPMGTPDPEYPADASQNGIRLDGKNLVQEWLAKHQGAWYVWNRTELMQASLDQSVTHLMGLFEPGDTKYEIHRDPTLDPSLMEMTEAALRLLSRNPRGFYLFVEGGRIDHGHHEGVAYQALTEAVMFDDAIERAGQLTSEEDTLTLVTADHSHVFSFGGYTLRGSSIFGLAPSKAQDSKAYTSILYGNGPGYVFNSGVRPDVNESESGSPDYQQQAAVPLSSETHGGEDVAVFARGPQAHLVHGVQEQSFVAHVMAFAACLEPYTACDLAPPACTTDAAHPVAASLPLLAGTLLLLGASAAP
mIAP activ: mouse IAP activation; muIAP, CDP-Star luminescence, 30 min; hits give high values; 1 = vehicle-only enzyme signal, 0 = enzyme-free wells; activation factor at 10 µM; 330,000 tested, 0.24% active;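 active = activation factor of at least 2 at 20 µM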
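Assay system: mouse IAP enzyme; Reagent: CDP-Star chemiluminescent phosphatase substrate; Compound: DMSO-dissolved test compounds; Incubation: 30 min, room temperature; Technique: luminescence from enzymatic CDP-Star hydrolysis; Controls: DMSO-only wells and no-enzyme negative control.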
hIAP act: human IAP activation | activation factor at 10 µM | AID 2524 | 330,000 tested, 0.16% active | purified human IAP, CDP-Star luminescence, 30 min; hits give high values; 1 = vehicle-only enzyme, 0 = enzyme-free background | P09923;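 active = activation factor of the enzyme at least 2-fold when tested at 20 µM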
hIAP act conf: human IAP activation confirmation | AID 434926 | shares compounds with hIAP act | purified IAP, CDP-Star luminescence, 30 min; hits give low values | 880 tested, 10% active | activation (%Activity, negative = activation), % at 8.3 µM;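 active = at least twofold enzyme activation in any of six single-dose repeats, which the averaged readout prints as negative percent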
mIAP inh confirm: mouse IAP inhibition confirmation | shares compounds with mIAP inh | 11,000 tested, 4.7% active | purified mouse IAP, CDP-Star luminescence, 30 min | inhibition, % at 10 µM;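 active = inhibition of at least 40% at 10 µM in either of the two replicates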;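 note: plate controls were DMSO wells with enzyme for no effect and buffer wells lacking enzyme for full effect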
* = called active by the depositor; i = inactive; / = no result given. A selection: hits, their analogues and other compounds. The true share with any hit is near 0.77%.

SMILES	bIAP act	mIAP inh	bIAP inhibitor	hIAP inh	mIAP activ	hIAP act	hIAP act conf	mIAP inh confirm
CC(C)(C)c1ccc(OC(=O)c2cccnc2)cc1	0.9	-4	6	-5	1	1	/	/
NS(=O)(=O)c1cccc(NC(=O)COC(=O)CN2C(=O)C3CC=CCC3C2=O)c1 (stereo not drawn)	1	-13	-2	0	1.1	1	/	/
CSCCC(NS(=O)(=O)c1ccccc1F)C(=O)N1CCCCCC1 (stereo not drawn)	/	-5	/	-20	1.1	1.2	/	/
C#CCOCCOCCOCCNc1nc(N2CCN(C(=O)CCCCCCCCCCNC(=O)[C@H](CCCCN)n3cc(C)nn3)CC2)nc(N2CCN(C(=O)CCCCCCCCCCNC(=O)[C@H](CCCN=C(N)N)n3cc(C[C@@H](C)CC)nn3)CC2)n1	/	-215	/	-28	3.1*	1.3	/	-295
Cc1ccc(S(=O)(=O)N(C)C)cc1NC(=S)NC12CC3CC(CC(C3)C1)C2	0.3	/	/	/	/	/	/	/
C#CCOCCOCCOCCNc1nc(N2CCN(C(=O)CCCCCCCCCCNC(=O)[C@H]([C@@H](C)CC)n3cc(CCCCCN)nn3)CC2)nc(N2CCN(C(=O)CCCCCCCCCCNC(=O)[C@@H]([C@H](C)CC)n3cc(CCCCCN)nn3)CC2)n1	/	i	/	3	6.6*	0.97	/	i
COc1cc(/C=N/Nc2nc(C)cc(C)n2)cc(OC)c1OC	/	-4	/	-26	1	1.3	/	/
COc1ccccc1CN1CCC(n2nccc2NC(=O)CCCc2ccccc2)CC1	/	-104	/	-231	2*	3.3*	-112*	-108
Cc1cccc(C)c1NC(=O)CNC(=O)c1ccccc1OCc1ccccc1	/	-9	/	-10	1.1	1.1	/	/
CC(OC(=O)CCc1nc2ccccc2[nH]c1=O)c1ccccc1 (stereo not drawn)	1	-2	0	-7	1	1.1	/	/
COc1ccc(CC(=O)NC(c2ccccc2)c2ccc(C)cc2)c(OC)c1 (stereo not drawn)	/	-11	/	-5	1.1	1	/	/
N#CC1=C(N)SC(N)=C(C#N)C1c1ccoc1	1.1	77*	-10	8	0.23	0.92	/	76*
CCCCNC(=O)C(C1CCCCC1)N(CCN(C)C)C(=O)CCCN1C(=O)NC(c2ccc(-c3ccccc3)cc2)C(C(=O)OCc2ccccc2)=C1C (stereo not drawn)	/	-168	/	/	2.7*	/	/	-148
CNC(=O)N(O)C1N(/N=C/c2ccccc2O)C(=S)SC1(C)C (stereo not drawn)	/	4	/	-6	0.96	1.1	/	/
COCCn1nnnc1C(c1cc2c(C)cc(C)cc2[nH]c1=O)N1CCCCCC1 (stereo not drawn)	1.1	13	-11	27	0.87	0.73	/	/
COc1cc2ncc(C(=O)c3ccccc3)c(N3CCN(Cc4ccccc4)CC3)c2cc1OC	/	9	/	0	0.91	1	/	/
Cc1ccc(NC(=O)NC2CCCc3ccccc32)cc1 (stereo not drawn)	/	-55	/	4	1.5	0.96	/	/
O=C1CSC(=S)N1N1C(=O)c2cccc([N+](=O)[O-])c2C1=O	0.5	57*	49	-10	0.43	1.1	/	68*
COCCn1nnnc1C(c1cc2cc(C)ccc2[nH]c1=O)N1CCCCCC1 (stereo not drawn)	1.1	67*	-13	8	0.33	0.92	/	70*
O=[N+]([O-])c1ccc(N2N=C(c3ccccc3)CC2c2ccccc2O)cc1 (stereo not drawn)	/	19	/	38*	0.81	0.62	-50	/
C=CCn1cc(CN2CCC(C(=O)Nc3cccc(-c4cccc(Cl)c4)c3)CC2)c(C)n1	/	i	/	i	6.5*	7.9*	-37	-274
CC(=O)c1ccc(N=Nc2ccc(N(C)C)cc2)cc1	0.9	3	10	-16	0.97	1.2	/	/
CCc1ccc(NC(=O)CN(C)S(=O)(=O)c2ccc3[nH]c(=O)oc3c2)cc1	/	50*	/	17	0.5	0.83	/	61*
Cc1ccc(NC(=O)CSCC(=O)Nc2nnc(C)s2)cc1	/	4	/	10	0.96	0.9	/	/
O=c1[nH]c2ccc(S(=O)(=O)N3CCN(c4ccc(F)cc4)CC3)cc2o1	/	19	/	0	0.81	1	/	/
SMILES	bIAP act	mIAP inh	bIAP inhibitor	hIAP inh	mIAP activ	hIAP act	hIAP act conf	mIAP inh confirm
O=C(NCc1cccs1)Nc1cccc(Cl)c1	/	-84	/	-4	1.8	1	/	/
O=C(c1ccc(COc2ccc(Cl)cc2Cl)o1)N1CCCC1	/	-3	/	-6	1	1.1	/	/
CCC(C)Sc1cccc(-c2nc3cc(C)ccn3c2NCc2ccccc2)c1 (stereo not drawn)	/	-6	/	-2	1.1	1	/	/
CCOc1cccc(/C=N/NC(=O)c2cc(-c3cccn3C)n[nH]2)c1O	1.1	21	-12	-162	0.79	2.6*	23	/
O=C1/C(=C/c2ccc(O)c(O)c2)Oc2cc(O)ccc21	/	59*	/	96*	0.41	0.035	-1	69*
CCN(CC)C(=O)c1ccc(/C=C/c2c[nH]c3ccccc23)[n+](C)c1	1	10	0	-2	0.9	1	/	/
O=c1[nH]cc(S(=O)(=O)NCc2ccccc2)c(=O)[nH]1	/	8	/	-26	0.92	1.3	/	/
Cc1c(N2C(=O)/C(=C\c3ccccc3O)SC2=S)c(=O)n(-c2ccccc2)n1C	/	14	/	13	0.86	0.87	/	/
COc1cc(/C=C(\C#N)C(=O)c2ccc(O)c(O)c2)cc(I)c1O	/	83*	/	51*	0.17	0.49	40	83*
Cc1cc(C)cc(NC(=O)Nc2ccccc2N2CCCCC2)c1	/	-227	/	-12	3.3*	1.1	/	-112
COc1ccccc1C(CC(=O)Nc1ccc(C)c(C)c1)c1ccc(OC(C)C)cc1 (stereo not drawn)	0.8	-114	15	0	2.1*	1	/	-106
O=C(CCN1C(=O)/C(=C\c2ccco2)SC1=S)Nc1ccc(C(=O)O)c(O)c1	/	56*	/	-16	0.44	1.2	/	76*
Cc1csc(=O)n1CC(=O)OCC(=O)NCc1ccc(F)cc1	/	0	/	-3	1	1	/	/
N#Cc1c(SCC(=O)Nc2nncs2)sc2c(O)cc(=O)[nH]c12	/	57*	/	-4	0.43	1	/	70*
Cc1c(CN2CCC(C(=O)Nc3cccc(-c4cccc(Cl)c4)c3)CC2)cnn1C	/	-402	/	i	5*	6.4*	-18	-312
CS(=O)(=O)c1ccc2c(c1)sc1nc(=O)c(/C=C3/C=CC(=O)C(O)=C3)c(N)n12	/	75*	/	58*	0.25	0.41	-3	85*
COc1cccc(CC(=O)NC2CCSc3ccccc32)c1 (stereo not drawn)	/	0	/	13	0.99	0.87	/	/
CCC(C(=O)NCCC(C)C)n1ccc2cc(S(=O)(=O)N3CCCCC3)ccc21 (stereo not drawn)	/	-170	/	-14	2.7*	1.1	/	-159
COc1ccc(-c2cnc[nH]2)cc1	1	0	-1	-10	1	1.1	/	/
Cc1onc(-c2ccccc2)c1CNC(=O)Nc1ccc(C(F)(F)F)cc1	/	-306	/	-23	4.1*	1.2	/	-99
CN(C)c1ccc(NC(=O)Nc2csc3ccccc23)cc1	/	-36	/	-100	1.4	2	-84	/

Bioassay records from PubChem.
